ChEMBL document CHEMBL1135821, “Unique overlap in the prerequisites for thrombin inhibition and oral bioavailability resulting in potent oral antithrombotics” (J Med Chem, 2002)
Blank lines part the entries; values can stand above or below the compound they belong to.

Key:
[1] = Oral bioavailability; format: ADME, organism-based; settings: eutheria, in vivo
How it was run: (§1)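 Rats (275-325 g) with jugular cannula placed under methohexital one day earlier; dogs dosed by both routes with at least 2 weeks wash-out. IV and oral gavage in separate rats. At least six blood samples in EDTA. Plasma anti-IIa activity measured with S-2238 against a compound-spiked plasma calibration. %F = PO AUC divided by dose-normalized mean IV AUC ×100, AUC by trapezium rule.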

[2] = Half life value in rat was determined; format: ADME, organism-based; settings: in vivo
How it was run: (§2)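 Elimination half-life after IV dosing of cannulated rats (275-325 g) or dogs, at least six EDTA plasma samples. Plasma samples diluted in Tris-NaCl pH 7.4, incubated 2 min with 0.5 U/mL human thrombin, then S-2238 added. ΔOD405 taken between 2 and 22 min and read against a calibration of compound spiked in pooled plasma. Fitted by iterative Simplex procedure.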

[3] = Bioavailability in rat; format: ADME, organism-based; settings: in vivo; how it was run: as §1
Prothrombin [4] = target: T1, Prothrombin (Homo sapiens, UniProt P00734); assay: Inhibitory activity against thrombin.
[5] = Bioavailability in rat (Wistar); format: ADME, organism-based; settings: in vivo; how it was run: as §1
[6] = Bioavailability in dog; format: ADME, organism-based, Canis lupus familiaris; settings: in vivo; how it was run: as §1
[7] = Half life value determined in dog; format: ADME, Canis lupus familiaris; settings: in vivo; how it was run: as §2
[8] = Half life value in wistar rats; format: ADME, organism-based; settings: rat, in vivo; how it was run: as §2
[9] = Bioavailability determined in rat; format: ADME, organism-based; settings: in vivo; how it was run: as §1
[10] = Half life was reported; format: ADME
[11] = Bioavailability in dog determined; format: ADME, organism-based, Canis lupus familiaris; settings: in vivo; how it was run: as §1
[12] = Clearance was reported; format: ADME, organism-based; settings: in vivo
Prothrombin [13] = target: T1, Prothrombin; assay: Antithrombotic potency in the Aortic flow model in rats was reported; format: functional; settings: Rattus norvegicus; target entry is the homologue from another species
How it was run: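 Rats (350-500 g body wt) were weighed. A silk thread (size 4/0, uncoated), knotted twice and protruding 3 mm from a catheter, was introduced via the left common carotid artery and positioned in the aorta. The carotid was clamped and the iliac clamp released. After 10 min of blood circulation, the thread was removed and rinsed, and thrombus weight and length were measured.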

[14] = Half life value in dog was determined; format: ADME, organism-based, Canis lupus familiaris; settings: in vivo; how it was run: as §2

SMILES: CC1CNc2c(cccc2S(=O)(=O)N[C@@H](CCCNC(=N)N)C(=O)N2CC[C@@H](C)C[C@@H]2C(=O)O)C1 (stereo partly drawn) [ARGATROBAN]
bioavailability [1]: 27%

SMILES: NCCCC[C@H](NC(=O)[C@@H]1CCCN1C(=O)[C@@H](CC1CCCCC1)NCC(=O)O)C(=O)C(=O)NCCc1ccccc1
half-life [2]: 17 min
bioavailability [3]: 23%
Ki (Prothrombin [4]): 0.84 nM

SMILES: NCCCC[C@H](NC(=O)[C@@H]1CCN1C(=O)[C@@H](CC1CCCCC1)NCC(=O)O)C(=O)C(=O)O
bioavailability [5]: 15%
bioavailability [6]: 1%
half-life [7]: 42 min
half-life [8]: 21 min
Ki (Prothrombin [4]): 0.5 nM

SMILES: NCCCC[C@H](NC(=O)[C@@H]1CCCCN1C(=O)[C@@H](CC1CCCCC1)NCC(=O)O)C(=O)C(=O)O
half-life [8]: 5 min
bioavailability [9]: 6%
Ki (Prothrombin [4]): 0.29 nM

SMILES: NCCCC[C@H](NC(=O)CN(C(=O)[C@@H](CC1CCCCC1)NCC(=O)O)C1CCCC1)C(=O)C(=O)O
half-life [2]: 18 min
bioavailability [3]: 2%
Ki (Prothrombin [4]): 0.21 nM

SMILES: NCCCC[C@H](NC(=O)CN(C1CC1)C1Cc2ccccc2C1)C(=O)c1nccs1
Ki (Prothrombin [4]): > 1000 nM

SMILES: NCCCC[C@H](NC(=O)[C@@H]1CCCN1C(=O)[C@H](N)CC1CCCCC1)C(=O)C(=O)O
half-life [10]: 9 min
bioavailability [1]: 9%
Ki (Prothrombin [4]): 0.14 nM

SMILES: NCCCC[C@H](NC(=O)CN(C(=O)[C@H](N)CC1CCCCC1)C1CC1)C(=O)c1nccs1
Ki (Prothrombin [4]): 13 nM

SMILES: NCCCC[C@H](NC(=O)[C@@H]1CCCN1C(=O)[C@@H](CC1CCCCC1)NCC(=O)O)C(=O)c1ncco1
half-life [10]: < 5 min
bioavailability [1]: 28%
Ki (Prothrombin [4]): 0.42 nM

SMILES: COc1ccc2ccc(S(=O)(=O)N[C@@H](CCCCN)C(=O)N3CCC(C)CC3)cc2c1
Ki (Prothrombin [4]): > 1000 nM

SMILES: NC(N)=NCCC[C@H](NC(=O)[C@@H]1CCCN1C(=O)[C@@H](N)Cc1ccccc1)C(=O)c1nccs1
half-life [10]: 5 min
bioavailability [1]: < 5%
Ki (Prothrombin [4]): 0.3 nM

SMILES: COc1ccc2ccc(S(=O)(=O)N[C@@H](CCCCN)C(=O)c3nccs3)cc2c1
Ki (Prothrombin [4]): > 1000 nM

SMILES: CCS(=O)(=O)N[C@H](CC1CCCCC1)C(=O)N1CCC[C@H]1C(=O)N[C@@H](CCCCN)C(=O)c1nccs1
Ki (Prothrombin [4]): 2 nM

SMILES: NC(N)=NCCC[C@@H]1NC(=O)[C@@H]2CCCN2C(=O)[C@@H](NC=O)CNC(=O)/C=C/[C@H](Cc2ccc(O)cc2)NC(=O)[C@@H](Cc2ccccc2)NC(=O)C1=O [CYCLOTHEONAMIDE A]
Ki (Prothrombin [4]): 1 nM

The next lines start with the values.

Ki (Prothrombin [4]): 376 nM
SMILES: CC1(C)CCN(C(=O)[C@@H](CC2CCCCC2)NCC(=O)O)[C@@H]1C(=O)N[C@@H](CCCCN)C(=O)C(=O)O

Ki (Prothrombin [4]): 1.4 nM
SMILES: NCCCC[C@H](NC(=O)[C@@H]1CCCN1C(=O)[C@H](N)Cc1ccccc1)C(=O)C(=O)O

Ki (Prothrombin [4]): 15 nM
SMILES: NCCCC[C@H](NC(=O)[C@@H]1CCCN1C(=O)[C@H](CC(=O)O)NS(=O)(=O)Cc1ccccc1)C(=O)C(=O)O

half-life [2]: 8 min
bioavailability [3]: 25%
Ki (Prothrombin [4]): 0.82 nM
SMILES: NCCCC[C@H](NC(=O)[C@@H]1CC2CCCCC2N1C(=O)[C@@H](CC1CCCCC1)NCC(=O)O)C(=O)C(=O)O (stereo partly drawn)

Ki (Prothrombin [4]): 146 nM
SMILES: NCCCC[C@H](NC(=O)[C@@H]1CCCN1C(=O)[C@H](N)Cc1ccccc1)C(=O)c1nccs1

bioavailability [5]: 37%
half-life [5]: 32 min
bioavailability [6]: 68%
half-life [8]: 22 min
Ki (Prothrombin [4]): 0.33 nM
SMILES: NCCCC[C@H](NC(=O)[C@@H]1C=CCN1C(=O)[C@@H](CC1CCCCC1)NCC(=O)O)C(=O)C(=O)O

Ki (Prothrombin [4]): > 1000 nM
SMILES: O=C(c1nccs1)[C@H](CCCCO)NC(=O)[C@@H]1CCCN1C(=O)CC(c1ccccc1)c1ccccc1

Ki (Prothrombin [4]): 204 nM
SMILES: NCCCC[C@H](NC(=O)[C@@H]1CCCN1C(=O)CC(c1ccccc1)c1ccccc1)C(=O)c1nccs1

bioavailability [5]: < 5%
half-life [8]: 17 min
Ki (Prothrombin [4]): 3.5 nM
SMILES: NCCCC[C@H](NC(=O)[C@@H]1CCCN1C(=O)[C@H](N)CC1CCCCC1)C(=O)c1nccs1

bioavailability [11]: 24%
half-life [7]: 78 min
half-life [8]: 19 min
clearance [12]: 0.417 mL/min
bioavailability [1]: 39%
ED50 (nM min-1 kg-1) (Prothrombin [13]): 7.5
Ki (Prothrombin [4]): 0.29 nM
SMILES: NCCCC[C@H](NC(=O)[C@@H]1CCCN1C(=O)[C@@H](CC1CCCCC1)NCC(=O)O)C(=O)C(=O)O

half-life [10]: 23 min
bioavailability [1]: 23%
ED50 (nM min-1 kg-1) (Prothrombin [13]): 19
Ki (Prothrombin [4]): 2.6 nM
SMILES: NCCCC[C@H](NC(=O)[C@@H]1CCCN1C(=O)[C@@H](CC1CCCCC1)NCC(=O)O)C(=O)c1nccs1

bioavailability [6]: 71%
half-life [14]: 108 min
half-life [2]: 58 min
bioavailability [3]: 32%
Ki (Prothrombin [4]): 1.1 nM
SMILES: CC(C)OC(=O)C(=O)[C@H](CCCCN)NC(=O)[C@@H]1CCCN1C(=O)[C@@H](CC1CCCCC1)NCC(=O)O
